ChEMBL document CHEMBL3414553, “Novel imidazo[2,1-b]-1,3,4-thiadiazoles as promising antifungal agents against clinical isolate of Cryptococcus neoformans” (2015)
Values after ≈ are worked out from the molar mass of the structure shown.

Tests used:
Type in all cases: functional
Aspergillus niger = assay: Antifungal activity against Aspergillus niger ATCC 16404 after 24 hrs by two-fold broth microdilution method; settings: ATCC 16404, 24 h
Method in brief: (§1)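 Strains subcultured one day before testing; colonies suspended in sterile water and adjusted to 0.5 McFarland (1.5 × 10^8 cfu/ml). Two-fold dilutions in MHB (medium pH 7.4 ± 0.1), final 200 to 0.39 µg/ml. Incubated 37 ± 1 °C for 24 h, then resazurin (0.4 mg/ml) added for a further 5 h. MIC read by colour: blue = no growth, pink = growth.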

Pseudomonas aeruginosa = assay: Antibacterial activity against Pseudomonas aeruginosa ATCC 27853 after 24 hrs by two-fold broth microdilution method; settings: ATCC 27853, 24 h; method in brief: as §1
Candida albicans [1] = assay: Antifungal activity against Candida albicans ATCC 90028 after 24 hrs by two-fold broth microdilution method; settings: ATCC 90028, 24 h; method in brief: as §1
Bacillus subtilis = assay: Antibacterial activity against Bacillus subtilis ATCC 6051 after 24 hrs by two-fold broth microdilution method; settings: ATCC 6051, 24 h; method in brief: as §1
Cryptococcus neoformans [2] = assay: Antifungal activity against […] clinical isolate after 24 hrs by two-fold broth microdilution method; method in brief: as §1
Candida albicans [3] = assay: Antifungal activity against Candida albicans clinical isolate after 24 hrs by two-fold broth microdilution method; method in brief: as §1
Escherichia coli = assay: Antibacterial activity against Escherichia coli ATCC 35218 after 24 hrs by two-fold broth microdilution method; settings: ATCC 35218, 24 h; method in brief: as §1
Cryptococcus neoformans [4] = assay: Antifungal activity against […] ATCC 66031 after 24 hrs by two-fold broth microdilution method; settings: ATCC 66031, 24 h; method in brief: as §1
Staphylococcus aureus = assay: Antibacterial activity against Staphylococcus aureus ATCC 25923 after 24 hrs by two-fold broth microdilution method; settings: ATCC 25923, 24 h; method in brief: as §1
Candida tropicalis = assay: Antimicrobial activity against Candida tropicalis
Cryptococcus neoformans [5] = assay: Antimicrobial activity against […]
Candida albicans [6] = assay: Antimicrobial activity against Candida albicans
[7] = Cytotoxicity against human OVCAR3 cells; settings: OVCAR-3
[8] = Cytotoxicity against human HL60 cells; settings: HL-60
MCF7 = assay: Cytotoxicity against human MCF7 cells

Compound	MIC (Aspergillus niger) [µg/mL]	MIC (Pseudomonas aeruginosa) [µg/mL]	MIC (Candida albicans [1]) [µg/mL]	MIC (Bacillus subtilis) [µg/mL]	MIC (Cryptococcus neoformans [2]) [µg/mL]	MIC (Candida albicans [3]) [µg/mL]	MIC (Escherichia coli) [µg/mL]	MIC (Cryptococcus neoformans [4]) [µg/mL]	MIC (Staphylococcus aureus) [µg/mL]	MIC (Candida tropicalis) [µg/mL]	MIC (Cryptococcus neoformans [5]) [µg/mL]	MIC (Candida albicans [6]) [µg/mL]	GI50 [7] [µM]	GI50 [8] [µM]	GI50 (MCF7) [µM]
O=C(/C=C/c1c(-c2ccc(Br)cc2)nc2sc(-c3ccccc3Cl)nn12)c1cccs1	> 200	> 200	50 (≈ 94.9 µM)	> 200	200 (≈ 380 µM)	> 200	> 200	200 (≈ 380 µM)	> 200						
COc1ccc(-c2nn3c(/C=C/C(=O)c4ccccc4)c(-c4ccc(Br)cc4)nc3s2)cc1	> 200	> 200	50 (≈ 96.8 µM)	> 200	12.5 (≈ 24.2 µM)	> 200	200 (≈ 387 µM)	3.12 (≈ 6.05 µM)	> 200						
Clc1ccccc1-c1nn2c(/C=N/C3CCCCC3)c(-c3ccc(Br)cc3)nc2s1	100 (≈ 200 µM)	50 (≈ 100 µM)	12.5 (≈ 25 µM)	200 (≈ 400 µM)	> 200	25 (≈ 50 µM)	200 (≈ 400 µM)	100 (≈ 200 µM)	200 (≈ 400 µM)						
Brc1ccc(-c2nc3sc(-c4ccccc4Br)nn3c2/C=N/C2CC2)cc1	100 (≈ 199 µM)	50 (≈ 99.6 µM)	25 (≈ 49.8 µM)	200 (≈ 398 µM)	200 (≈ 398 µM)	50 (≈ 99.6 µM)	200 (≈ 398 µM)	100 (≈ 199 µM)	200 (≈ 398 µM)						
O=C(/C=C/c1c(-c2ccc(Br)cc2)nc2sc(-c3ccccc3)nn12)c1ccccc1	> 200	> 200	> 200	> 200	200 (≈ 411 µM)	> 200	> 200	25 (≈ 51.4 µM)	> 200						
Cc1ccc(C(=O)/C=C/c2c(-c3ccc(Br)cc3)nc3sc(-c4ccccc4)nn23)cc1	> 200	> 200	25 (≈ 50 µM)	> 200	100 (≈ 200 µM)	> 200	> 200	25 (≈ 50 µM)	> 200						
O=C(/C=C/c1c(-c2ccc(Br)cc2)nc2sc(-c3ccccc3Br)nn12)c1ccccc1	> 200	> 200	200 (≈ 354 µM)	> 200	6.25 (≈ 11.1 µM)	> 200	> 200	1.56 (≈ 2.76 µM)	200 (≈ 354 µM)						
COc1ccc(-c2nn3c(/C=N/C4CC4)c(-c4ccc(Br)cc4)nc3s2)cc1	100 (≈ 221 µM)	25 (≈ 55.1 µM)	25 (≈ 55.1 µM)	200 (≈ 441 µM)	> 200	50 (≈ 110 µM)	200 (≈ 441 µM)	100 (≈ 221 µM)	200 (≈ 441 µM)						
Clc1ccc(-c2nn3c(/C=N/C4CCCCC4)c(-c4ccc(Br)cc4)nc3s2)cc1	100 (≈ 200 µM)	50 (≈ 100 µM)	50 (≈ 100 µM)	200 (≈ 400 µM)	> 200	50 (≈ 100 µM)	200 (≈ 400 µM)	100 (≈ 200 µM)	200 (≈ 400 µM)						
O=C(/C=C/c1c(-c2ccc(Br)cc2)nc2sc(-c3ccccc3)nn12)c1cccs1	> 200	> 200	200 (≈ 406 µM)	> 200	6.25 (≈ 12.7 µM)	> 200	> 200	6.25 (≈ 12.7 µM)	> 200						
Brc1ccc(-c2nc3sc(-c4ccccc4Br)nn3c2/C=N/C2CCCCC2)cc1	50 (≈ 91.9 µM)	50 (≈ 91.9 µM)	50 (≈ 91.9 µM)	200 (≈ 367 µM)	200 (≈ 367 µM)	50 (≈ 91.9 µM)	200 (≈ 367 µM)	100 (≈ 184 µM)	200 (≈ 367 µM)						
COc1ccc(-c2nn3c(/C=C/C(=O)c4ccc(C)cc4)c(-c4ccc(Br)cc4)nc3s2)cc1	> 200	> 200	200 (≈ 377 µM)	> 200	3.12 (≈ 5.89 µM)	> 200	200 (≈ 377 µM)	1.56 (≈ 2.94 µM)	> 200						
COc1ccc(-c2nn3cc(-c4ccc(Br)cc4)nc3s2)cc1OC										12.5 (≈ 30 µM)	6.25 (≈ 15 µM)	6.25 (≈ 15 µM)			
CC1=NN2C(=NC(C)C2C(=O)NNc2ccc(O)cc2)S1 (configuration not stated)													5.51	4.5	4.51
O=C(/C=C/c1c(-c2ccc(Br)cc2)nc2sc(-c3ccccc3Cl)nn12)c1ccccc1	> 200	> 200	> 200	> 200	12.5 (≈ 24 µM)	> 200	100 (≈ 192 µM)	12.5 (≈ 24 µM)	> 200						
Brc1ccc(-c2nc3sc(-c4ccc(I)cc4)nn3c2/C=N/C2CC2)cc1	100 (≈ 182 µM)	50 (≈ 91 µM)	25 (≈ 45.5 µM)	200 (≈ 364 µM)	> 200	50 (≈ 91 µM)	200 (≈ 364 µM)	100 (≈ 182 µM)	200 (≈ 364 µM)						
